Source: ChEMBL document CHEMBL1131504, “(Z)- and (E)-2-((hydroxymethyl)cyclopropylidene)methyladenine and -guanine. New nucleoside analogues with a broad-spectrum antiviral activity” (J Med Chem, 1998)
pIC50: −log10 of the molar value.

Tests used:
[1] = test system: CEM-SS; experiment: Cytotoxicity on CEM-SS cells; assay type: functional, cell-based; conditions: Homo sapiens
Procedure, shortened: (§1)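 Visual cytotoxicity: microscopic inspection of stationary uninfected CEM or CEM-SS cells from suspension cultures.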

[2] = test system: CCRF-CEM; experiment: Cytotoxicity was measured on CEM cells infected with Herpes Simplex virus […]; assay type: functional, cell-based; conditions: Homo sapiens
[3] = test system: Daudi; experiment: Cytotoxicity on Daudi cells at time of […] in cells not effected by the virus.; assay type: functional, cell-based; conditions: Homo sapiens
[4] = test system: Daudi; experiment: Inhibitory concentration against epstein-barr virus (EBV) infected daudi cells was determined; assay type: functional, cell-based; conditions: Homo sapiens
Procedure, shortened: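 Daudi cells infected with P3HR-1 EBV at 0.1–0.2 moi for 45 min at 37 °C, washed, then incubated 48 h with serially diluted drug in RPMI-1640. Acetone-fixed cells stained with anti-VCA monoclonal antibody and FITC anti-mouse IgG, Evans Blue counterstain; 500 cells counted, VCA-positive fraction used for IC50.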

[5] = test system: Human alphaherpesvirus 1; experiment: Inhibitory concentration against herpes simplex virus type 1 (HSV-1) was determined by enzyme-linked immunosorbent assay (ELISA); assay type: functional, organism-based
[6] = Cytotoxicity on H-1 cells at time of HCMV plaque enumeration in cells not effected by the virus.; assay type: functional, cell-based; conditions: Homo sapiens
[7] = test system: HFF; experiment: Inhibitory concentration against herpes simplex virus type 1 (HSV-1) infected HFF cells was determined by cytopathic effect inhibition assay; assay type: functional, cell-based; conditions: Homo sapiens
Procedure, shortened: (§2)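 HFF cells (low passage) seeded 24 h before in MEM + 10% FBS; drug in MEM + 2% FBS, serial 1:5 dilutions in triplicate, 1 h pre-incubation, then HSV-1 or HSV-2 at 1000 pfu/well. Incubated 3 days at 37 °C, crystal violet/ethanol/formaldehyde stain, absorbance at 630 nm; IC50 by linear regression of % inhibition vs log concentration.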

[8] = test system: HFF; experiment: Inhibitory concentration against human cytomegalovirus replication in HFF cells was determined by cytopathic effect inhibition assay; assay type: functional, cell-based
Procedure, shortened: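 HFF cells seeded 24 h before; serial 1:5 drug dilutions in MEM + 2% FBS in triplicate, 1 h, then 2500 pfu/well CMV. Incubated 14 days at 37 °C with 50 μL MEM added on day 7; crystal violet stain, read at 630 nm. IC50 from regression.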

[9] = test system: HFF; experiment: Inhibitory concentration against human cytomegalovirus replication in HFF cells was determined by plaque reduction assay; assay type: functional, cell-based
Procedure, shortened: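 HFF cells infected with HCMV Towne (~100 pfu/cm2). After adsorption, drug added to duplicate wells at four to eight concentrations; 8–10 days at 37 °C, crystal violet stain, microscopic plaques counted. % plaque reduction vs no-drug control; IC50 by linear regression vs log concentration.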

[10] = test system: HFF; experiment: Inhibitory concentration against human cytomegalovirus replication in HFF cells was determined by yield reduction assay; assay type: functional
Procedure, shortened: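 HFF cells (12 500/well) infected with HCMV at moi 0.5–1 and exposed to compound in duplicate at 100 to 0.14 μM for 4 days at 37 °C. After freeze–thaw, supernatants serially diluted onto fresh HFF monolayers and plaques titered; IC90 reported.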

[11] = test system: HFF; experiment: Compound was tested against HFF cells infected with herpes simplex virus type 2 (HSV-2) by cytopathic effect inhibition assay; assay type: functional, cell-based; conditions: Homo sapiens; procedure, shortened: as §2
[12] = test system: HepG2; experiment: Inhibitory concentration against hepatitis B virus infected 2.2.15 cells; assay type: functional, cell-based; conditions: Homo sapiens
Procedure, shortened: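 HBV-producing 2.2.15 cells in MEM + 10% FBS; compounds added on days 6 and 9, 6 days of exposure. Virions in the medium precipitated with PEG/NaCl, DNA extracted, run on 0.8% agarose, Southern blotted with 32P HBV probe, quantified by densitometry.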

[13] = test system: KB; experiment: Cytotoxicity was evaluated by measuring the inhibition of KB cell growth.; assay type: functional, cell-based; conditions: Homo sapiens
Procedure, shortened: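 KB cells at 3000–5000/well, overnight at 37 °C, compound added in triplicate at eight concentrations. Growth over 48 h (two population doublings), then ethanol fixation, 0.1% crystal violet stain, eluted dye read at 570 nm; quadruplicate assays. IC50 by linear regression of % inhibition vs log concentration.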

[14] = test system: Vero; experiment: Compound was tested against vero cells infected with herpes simplex virus type 2 (HSV-2); assay type: functional, cell-based; conditions: Chlorocebus sabaeus
Procedure, shortened: (§3)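 Confluent Vero monolayers (RPMI + 5% FBS + 0.1% methylcellulose) infected 1 h with HSV-1 KOS or HSV-2 333 at 20 or 100 pfu/well. Drug overlay in RPMI + 2% dialyzed FBS + 0.1% methylcellulose, 48–72 h at 37 °C, 5% CO2. Crystal violet stain, plaques counted; IC50 by linear regression of % inhibition vs log concentration.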

[15] = test system: Vero; experiment: Inhibitory concentration against herpes simplex virus type 1 (HSV-1) infected vero cells was determined; assay type: functional, cell-based; conditions: Chlorocebus sabaeus; procedure, shortened: as §3
[16] = Inhibitory concentration against epstein-barr virus (EBV) infected H-1 cells was determined; assay type: functional, cell-based; conditions: Homo sapiens
Procedure, shortened: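 H-1 cells (high-yield EBV producer from P3HR-1) kept in log growth, seeded at 2 × 10^5/well with drug in RPMI 1640 + 10% dialyzed FBS for 5 days at 37 °C. Lysates treated with RNase A and proteinase K, slot-blotted, probed with 32P EBV EcoRI C fragment; normalized to Alu DNA vs untreated cells by densitometry.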

[17] = test system: MEF; experiment: Inhibitory concentration against murine cytomegalovirus replication in MEF cells was determined by plaque reduction assay; assay type: functional, cell-based; conditions: Mus musculus
Procedure, shortened: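 MEF cells plated 2 days earlier and infected with MCMV (20–30 plaques/well) for 1 h. Six 1:5 drug dilutions in MEM + 2% FBS, duplicate wells, 7 days at 37 °C, 1.5% neutral red stain, plaques counted; IC50 by linear regression vs log concentration.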

[18] = test system: CCRF-CEM; experiment: Inhibitory concentration against mitochondrial DNA synthesis CEM cells; assay type: functional, cell-based; conditions: Homo sapiens
Procedure, shortened: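 CEM cells (2 × 10^5/mL) in RPMI 1640 + 10% dialyzed FBS with compound, re-split with fresh drug on days 4 and 6. On day 8, 1 × 10^5 cells lysed with RNase A and proteinase K, slot-blotted, probed with a mitochondrial DNA-specific probe.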

[19] = test system: HFF; experiment: Cytotoxicity on stationary HFF cells at time of HCMV plaque enumeration in cells not effected by the virus.; assay type: functional, cell-based; conditions: Homo sapiens
Procedure, shortened: (§4)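 Visual cytotoxicity scored microscopically on stationary HFF or MEF cells not affected by virus, at the time of HCMV or MCMV plaque enumeration.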

[20] = test system: HFF; experiment: IC50 value was evaluated by measuring the %inhibition of Human Herpes Virus 6(HHV-6) infected […] cells using ELISA assay; assay type: functional, cell-based
[21] = test system: HFF; experiment: IC50 value was evaluated by measuring the %inhibition of Varicella Zoster virus(VZV) infected HFF cells using plaque reduction assay.; assay type: functional, cell-based; conditions: Homo sapiens
Procedure, shortened: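 HFF cells plated 2 days earlier and infected with VZV (20–30 plaques/well) for 1 h. Six 1:5 drug dilutions in MEM + 2% FBS, no antibody overlay, duplicate wells; extra medium on day 5, 10 days total at 37 °C. Neutral red stain, plaques counted; IC50 from regression.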

[22] = test system: MEF; experiment: Cytotoxicity on stationary MEF cells at time of MCMV plaque enumeration in cells not effected by the virus.; assay type: functional, cell-based; conditions: Mus musculus; procedure, shortened: as §4
[23] = test system: CCRF-CEM; experiment: Cytotoxicity on CEM cells; assay type: functional, cell-based; conditions: Homo sapiens; procedure, shortened: as §1

Question: With `Nc1nc(Cl)c2ncn(/C=C3\CC3CO)c2n1` (stereo not given) as the compound, how does the pIC50 [1] read?
Answer: < 4.00

Question: What about the pIC50 [2] of the same compound?
Answer: 4.22

Question: What about the pIC50 [3] of the same compound?
Answer: < 3.70

Question: And the pIC50 [4]?
Answer: 3.84

Question: What about the pIC50 [5] of the same compound?
Answer: < 4.00

Question: What about the pIC50 [6] of the same compound?
Answer: > 4.30

Question: And the pIC50 [7]?
Answer: < 4.10

Question: What about the pIC50 [8] of the same compound?
Answer: < 4.10

Question: What about the pIC50 [9] of the same compound?
Answer: < 4.00

Question: And the IC90 [10]?
Answer: 11 µM

Question: And the pIC50 [11]?
Answer: < 4.10

Question: What about the pIC50 [12] of the same compound?
Answer: < 5.00

Question: And the pIC50 [13]?
Answer: < 4.00

Question: And the pIC50 [14]?
Answer: < 4.00

Question: What about the pIC50 [15] of the same compound?
Answer: 4.02

Question: What about the pIC50 [16] of the same compound?
Answer: < 5.00

Question: With `Nc1nc2c(ncn2COC(CO)CO)c(=O)[nH]1` [GANCICLOVIR] as the compound, how does the pIC50 [8] read?
Answer: 5.59

Question: What about the pIC50 [9] of the same compound?
Answer: 5.13

Question: And the IC90 [10]?
Answer: 1.6 µM

Question: And the pIC50 [17]?
Answer: 5.47

Question: With `Nc1nc(O)c2ncn(/C=C3/CC3CO)c2n1` (stereo not given) [SYNGUANOL] as the compound, how does the pIC50 [1] read?
Answer: < 4.00

Question: And the pIC50 [18]?
Answer: < 4.00

Question: And the pIC50 [2]?
Answer: < 4.00

Question: What about the pIC50 [3] of the same compound?
Answer: < 3.67

Question: What about the pIC50 [4] of the same compound?
Answer: 5.25

Question: What about the pIC50 [5] of the same compound?
Answer: 4.00

Question: What about the pIC50 [6] of the same compound?
Answer: < 4.30

Question: What about the pIC50 [19] of the same compound?
Answer: < 4.00

Question: And the pIC50 [20]?
Answer: 4.37

Question: And the pIC50 [21]?
Answer: 4.21

Question: What about the pIC50 [7] of the same compound?
Answer: 4.21

Question: What about the pIC50 [8] of the same compound?
Answer: 7.40

Question: And the pIC50 [9]?
Answer: 5.68

Question: And the IC90 [10]?
Answer: 1.8 µM

Question: And the pIC50 [11]?
Answer: < 3.38

Question: And the pIC50 [12]?
Answer: 5.00

Question: What about the pIC50 [13] of the same compound?
Answer: < 4.00

Question: And the pIC50 [17]?
Answer: 6.52

Question: And the pIC50 [14]?
Answer: < 4.00

Question: What about the pIC50 [15] of the same compound?
Answer: 4.07

Question: What about the pIC50 [16] of the same compound?
Answer: 6.52

Question: What about the pIC50 [22] of the same compound?
Answer: < 3.37

Question: With `Nc1ccn([C@H]2CC[C@@H](CO)O2)c(=O)n1` [ZALCITABINE] as the compound, how does the pIC50 [18] read?
Answer: 7.15

Question: And the pIC50 [23]?
Answer: 5.00

Question: And the pIC50 [12]?
Answer: 5.85
